Assay outcomes as filed in PubChem BioAssay.
UBC9 SUMO inh: SUMOylation inhibition; P63279; inhibition, % at 35 µM; 290,000 tested, 0.36% active; AID 2006; HTRF SUMOylation assay, SAE1/SAE2 + UBC9, in vitro; in the data active = inhibition above about 50%, passing the limit was not always enough; inconclusive = no clear call, values can overlap the other calls
Target sequence (P63279 whole entry, looked up): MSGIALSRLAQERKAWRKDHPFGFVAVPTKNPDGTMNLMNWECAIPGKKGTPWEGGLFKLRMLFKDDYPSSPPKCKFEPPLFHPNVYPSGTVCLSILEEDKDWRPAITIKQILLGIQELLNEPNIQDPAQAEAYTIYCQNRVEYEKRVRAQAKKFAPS
HCV NS3 hel inh: blocks Hepatitis C virus NS3 helicase unwinding. NS3 helicase DNA unwinding, Cy5 molecular beacon fluorescence. inhibition, % at 10.9 µM. 290,000 tested, 0.56% active;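 active = inhibition above the mean of all tested compounds plus 3 SD, set per campaign, cut at about 35% in these data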
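test system = hepatitis C virus NS3 helicase domain fragment enzyme | reagent = annealed dual-labelled DNA beacon duplex, ATP-started | times = 1 h at 25 °C | detection = Cy5 fluorescence, 0 and 60 min reads | read-out basis = percent inhibition from t60/t0 fluorescence ratio | control set = DMSO and thioflavine S | replication = one well per compound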
core dimer inh: blocks dimerization of HCV core protein | 300,000 tested, 0.33% active | inhibition, % at 5 µM | TR-FRET GST/Flag-core106 dimerization, 1536-well;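 active = inhibition above the mean of all tested compounds plus 3 SD, set per screening campaign, cut at about 45% in these data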
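Assay system: Tagged HCV core106 pair (GST and Flag) | Buffer or medium: KF-containing HEPES buffer, pH 7.45, DTT, CHAPS, BSA | Also added: Eu donor and XL665 acceptor anti-tag antibodies | Dosing: One concentration, 5 µM, in 0.5% DMSO | Timing: 4 h at 22.5 °C | Technique: TR-FRET 671 and 617 nm emission | Repeats: Singlicate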
EBNA-1 inh: blocks EBNA-1 binding to DNA | 300,000 tested, 0.34% active | inhibition, % at 14.8 µM | EBNA-1 DNA binding, fluorescence polarization; in the data active = inhibition above about 28%
ZTA DNA inh: blocks Epstein-Barr virus ZTA, an EBNA-1 counter-screen. P03206. ZTA-DNA binding, fluorescence polarization. inhibition, % at 11 µM. 320,000 tested, 0.15% active. AID 2234; in the data active = inhibition above about 33%
Target sequence (P03206 whole entry, looked up): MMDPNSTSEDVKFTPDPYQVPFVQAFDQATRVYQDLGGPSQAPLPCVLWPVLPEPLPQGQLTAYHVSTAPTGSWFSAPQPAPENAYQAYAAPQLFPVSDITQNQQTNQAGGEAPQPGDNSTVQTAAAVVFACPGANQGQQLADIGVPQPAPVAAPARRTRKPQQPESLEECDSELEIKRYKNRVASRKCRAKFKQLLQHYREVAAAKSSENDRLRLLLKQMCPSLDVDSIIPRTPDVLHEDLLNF
Numbers stand for hits. Shown are actives, neighbours in structure and some others; about 1.4% of the full set was active somewhere.

`N=c1c2ccccc2nc2n1CCCCCCCCCCC2` gave core dimer inh inactive, EBNA-1 inh inactive and ZTA DNA inh inactive.
`CCc1c(O)cc(=O)n(-c2ccccc2)c1-c1ccccc1` gave UBC9 SUMO inh inactive, HCV NS3 hel inh inactive, core dimer inh 55, EBNA-1 inh inactive and ZTA DNA inh inactive.
Screening CCc1ccccc1S(=O)(=O)c1c(C)cc(C)nc1Cl returned UBC9 SUMO inh inactive, HCV NS3 hel inh inactive, core dimer inh inactive, EBNA-1 inh inactive and ZTA DNA inh inactive.
O=[N+]([O-])c1ccc2nc(CN3CCCCC3)[nH]c2c1 was read as UBC9 SUMO inh inactive, HCV NS3 hel inh inactive, core dimer inh inactive, EBNA-1 inh inactive and ZTA DNA inh inactive.
Screening C=CCN=c1scc(-c2ccc(F)cc2)n1/N=C/c1ccccn1 returned UBC9 SUMO inh inactive, HCV NS3 hel inh inactive, core dimer inh inactive, EBNA-1 inh inactive and ZTA DNA inh inactive.
Screening O=C(CSc1cccc(C(F)(F)F)c1)NC(=O)NCc1ccco1 returned UBC9 SUMO inh inactive, HCV NS3 hel inh inactive, core dimer inh 51, EBNA-1 inh inactive and ZTA DNA inh inactive.
CC(C)c1ccc(OCC(=O)Nc2ccc3oc(=O)ccc3c2)cc1 was read as UBC9 SUMO inh inactive, HCV NS3 hel inh inactive, core dimer inh inactive, EBNA-1 inh inactive and ZTA DNA inh inactive.
`Cc1c(CC(=O)N2CCN(C(=O)C3COc4ccccc4O3)CC2)c(=O)oc2cc(O)ccc12` (stereo not drawn) gave UBC9 SUMO inh inactive, HCV NS3 hel inh inactive, core dimer inh inactive, EBNA-1 inh inactive and ZTA DNA inh inactive.
O=C(N/N=C/c1ccc(Cl)cc1Cl)c1ccncc1 was read as UBC9 SUMO inh inactive, HCV NS3 hel inh inactive, core dimer inh inactive, EBNA-1 inh inactive and ZTA DNA inh inactive.
CCC(=O)OCCNc1cc(SCCC(=O)OC)c2nonc2c1[N+](=O)[O-] was read as UBC9 SUMO inh 63, HCV NS3 hel inh inactive, core dimer inh inactive, EBNA-1 inh inactive and ZTA DNA inh inactive.
`O=C(c1ccc(NS(=O)(=O)c2ccccc2)cc1)N1CCN(c2ccccc2)CC1` gave ZTA DNA inh inactive.
Screening O=c1c2ccccc2oc2cc(NCCCN3CCOCC3)ccc12 returned UBC9 SUMO inh 55, HCV NS3 hel inh inactive, core dimer inh inactive, EBNA-1 inh inactive and ZTA DNA inh inactive.
For COc1ccc2cc(C#N)c(NC(C)C)nc2c1 the results were UBC9 SUMO inh inactive, HCV NS3 hel inh inactive, core dimer inh inactive, EBNA-1 inh inactive and ZTA DNA inh inactive.
Cc1c(CC(=O)N2CCN(C(=O)C3COc4ccccc4O3)CC2)c(=O)oc2c(C)c(O)ccc12 (stereo not drawn) was read as UBC9 SUMO inh 50, HCV NS3 hel inh inactive, core dimer inh inactive, EBNA-1 inh inactive and ZTA DNA inh inactive.
CSc1nc(NCCOCCO)c2sc3nc(-c4ccco4)c4c(c3c2n1)CCC4 was read as UBC9 SUMO inh inactive, HCV NS3 hel inh inactive, core dimer inh 87, EBNA-1 inh inactive and ZTA DNA inh inactive.
`O=C(c1ccccc1)C1C(=O)c2ccccc2C1=O` gave UBC9 SUMO inh inactive, HCV NS3 hel inh inactive, core dimer inh inactive, EBNA-1 inh inactive and ZTA DNA inh inactive.
Screening Cc1ccc(/C=C2/SC(=S)N(C3CCCCC3)C2=O)o1 returned UBC9 SUMO inh inactive, HCV NS3 hel inh inactive, core dimer inh 68, EBNA-1 inh inactive and ZTA DNA inh inactive.
For COc1cccc2c1cc1c(=O)n(CC(=O)N3CCC(C)CC3)nc(C)n12 the results were UBC9 SUMO inh inactive, HCV NS3 hel inh inactive, core dimer inh inactive, EBNA-1 inh inactive and ZTA DNA inh inactive.
Cc1c(N=Nc2c(-c3ccc([N+](=O)[O-])cc3)[nH]n(C(N)=S)c2=O)cccc1[N+](=O)[O-] was read as UBC9 SUMO inh 69 and HCV NS3 hel inh inactive.
`Cc1cc(C)n(-c2cc(N3CCN(S(=O)(=O)c4ccc5ccccc5c4)CC3)ccc2[N+](=O)[O-])n1` gave UBC9 SUMO inh inactive, HCV NS3 hel inh inactive, core dimer inh 54, EBNA-1 inh inactive and ZTA DNA inh inactive.
`Cc1ccc2nc(N3CCN(S(=O)(=O)c4ccc5c(c4)OCCO5)CC3)c(C#N)cc2c1` gave UBC9 SUMO inh inactive, HCV NS3 hel inh inactive, core dimer inh 59, EBNA-1 inh inactive and ZTA DNA inh inactive.
For COC(=O)c1ccccc1NC1=C/C(=N\S(=O)(=O)c2ccc(C(=O)O)cc2)c2ccccc2C1=O the results were UBC9 SUMO inh 92, HCV NS3 hel inh inactive, core dimer inh inactive, EBNA-1 inh inactive and ZTA DNA inh inactive.
Screening CCOC(=O)N1CCN(C(=O)CSc2nnc3[nH]c(=O)c(C)c(C)n23)CC1 returned core dimer inh inactive, EBNA-1 inh inactive and ZTA DNA inh inactive.
CCn1c2ccccc2c2cc(NC(=O)COC(=O)c3ccccc3O)ccc21 was read as UBC9 SUMO inh inactive, HCV NS3 hel inh inactive, core dimer inh inactive, EBNA-1 inh inactive and ZTA DNA inh inactive.
`Cc1cccc(C(=O)N/C(=C\c2ccc(C)o2)C(=O)O)c1` gave UBC9 SUMO inh inactive, HCV NS3 hel inh inactive, core dimer inh inactive, EBNA-1 inh inactive and ZTA DNA inh inactive.
`CC1=NN(c2ccc(C(=O)OC(C)C)cc2)C(=O)/C1=C\C=C\c1ccco1` gave UBC9 SUMO inh inactive, HCV NS3 hel inh inactive, core dimer inh inactive, EBNA-1 inh inactive and ZTA DNA inh inactive.
CN1C[C@@H]2C(c3ccc(Cl)nc3)C3(c4ccc(C#N)cc4)CC2(C3)[C@H]1c1ccccc1 (stereo partly drawn) was read as UBC9 SUMO inh inactive, core dimer inh inactive, EBNA-1 inh inactive and ZTA DNA inh inactive.
`Oc1ccc(NCc2cccc(OCc3ccc(F)cc3)c2)cc1` gave UBC9 SUMO inh 74, HCV NS3 hel inh inactive, core dimer inh inactive, EBNA-1 inh inactive and ZTA DNA inh inactive.
Screening O=C(c1ccc(F)cc1F)N1CCN(S(=O)(=O)c2ccc3c(c2)OCCO3)CC1 returned ZTA DNA inh inactive.
`CC(C)CNC(=O)NC(=O)COC(=O)c1cc(F)cc(F)c1` gave UBC9 SUMO inh inactive, HCV NS3 hel inh inactive, core dimer inh inactive, EBNA-1 inh 88 and ZTA DNA inh inactive.
Screening CCCCNC1=CC(=O)C(=O)c2ccccc21 returned UBC9 SUMO inh 91, HCV NS3 hel inh inactive, core dimer inh inactive, EBNA-1 inh inactive and ZTA DNA inh inactive.
For COc1ccc(C)cc1NC(=O)CN1CCN(S(=O)(=O)c2ccc3ccccc3c2)CC1 the results were ZTA DNA inh inactive.
`Cc1cc(C)n2nc(SCC(=O)NC(=O)c3ccccc3Cl)nc2n1` gave ZTA DNA inh inactive.
COc1ccc(-c2nn(-c3ccccc3)cc2/C=C2/SC(=S)N(CCC(=O)O)C2=O)cc1 was read as UBC9 SUMO inh inactive, HCV NS3 hel inh inactive, core dimer inh inactive, EBNA-1 inh inactive and ZTA DNA inh inactive.
Screening c1ccc(Cn2c(SCc3nc4ccccc4s3)nnc2-c2ccco2)cc1 returned UBC9 SUMO inh inactive, HCV NS3 hel inh inactive, core dimer inh 50, EBNA-1 inh inactive and ZTA DNA inh inactive.
Screening COc1ccc(CCNC(=O)CC(c2ccccc2)c2cc(C)ccc2O)cc1OC (stereo not drawn) returned UBC9 SUMO inh inactive, HCV NS3 hel inh inactive, core dimer inh inactive, EBNA-1 inh inactive and ZTA DNA inh inactive.
